Published values pooled from the literature.
Each line is one published result; the experiments were not run side by side.
Effect on: cell growth or viability

| SMILES | cell line | test | conditions | measurement | value |
| --- | --- | --- | --- | --- | --- |
| CCCCCCCCCCCCCCCCCCOc1ccccc1CC(=O)OCC[N+]1(C)CCOCC1 | NCI-H522 | SRB | 10 µM | inhibition | 60.1% |
| C=C(NC(=O)C(=C)NC(=O)c1csc(C2=N[C@@H]3c4csc(n4)[C@H]4NC(=O)c5csc(n5)[C@H]([C@](C)(O)[C@@H](C)O)NC(=O)[C@H]5CSC(=N5)/C(=C/C)NC(=O)[C@H]([C@@H](C)O)NC(=O)c5csc(n5)[C@]3(CC2)NC(=O)[C@H](C)NC(=O)C(=C)NC(=O)[C@H](C)NC(=O)[C@H]([C@@H](C)CC)N[C@@H]2C=Cc3c([C@H](C)O)cc(nc3[C@H]2O)C(=O)O[C@@H]4C)n1)C(N)=O | U-251 |  |  | EC50 | 900 nM |
| CN(C)CCNC(=O)c1ccc(-c2nc3ccc4[nH]ncc4c3c3c2CCCC3)c(F)c1 | EOL1 |  | 72 h | GI50 | 42 nM |
| COc1ccc(C=NNC(=O)c2nc3ccccc3s2)cc1OS(C)(=O)=O | PC-3 | MTT | 100 µM, 48 h | cell death | 44.5% |
| CCCCCCCCCCCCCCCCCCOc1cccc(CC(=O)OCC[N+]2(C)CCCCC2)c1 | NCI-H522 | SRB | 10 µM | inhibition | 28.5% |
| Cc1n[nH]c2ccc3nc(-c4ccc(C(=O)NCCN(C)C)cc4F)c4c(c3c12)CCCC4 | EOL1 |  | 72 h | GI50 | 89 nM |
| CS(=O)(=O)NCCC(=O)Nc1ccccc1/N=c1\cc(-c2ccc3nc(N)oc3c2)oc2ccccc12 | A549 | CCK-8 | 1 µM | inhibition | -5.4% |
| CCCCCCCCCCCCCCCCCCOc1ccc(CC(=O)OCC[N+]2(C)CCOCC2)cc1 | NCI-H522 | SRB | 10 µM | inhibition | 5.79% |
| CCc1nc(C(N)=O)c(Nc2ccc(N3CCC(N4CCN(C)CC4)CC3)c(OC)c2)nc1NC1CCOCC1 | EOL1 |  | 72 h | GI50 | 70 nM |
| Nc1nc2ccc(-c3c/c(=N\c4ccccc4NC(=O)CCN4CCOCC4)c4ccccc4o3)cc2o1 | A549 | CCK-8 | 1 µM | inhibition | 16.4% |
| Cc1nc(Nc2ncc(C(=O)Nc3c(C)cccc3Cl)s2)cc(N2CC[C@H](O)C2)n1 | MEG-01 | ATP luminescence | 10 µM, 72 h | inhibition | 93% |
| NCCC(=O)Nc1ccccc1/N=c1\cc(-c2ccc3nc(N)oc3c2)oc2ccccc12 | A549 | CCK-8 | 1 µM | inhibition | 18.6% |
| CN(C)CCNC(=O)c1ccc(-c2nc3ccc4[nH]ncc4c3c3c2CCCC3)cc1 | EOL1 |  | 72 h | GI50 | 149 nM |
| CCCCCCCCCCCCCCCCCCOc1ccccc1CC(=O)OCCC[N+](C)(C)C | NCI-H522 | SRB | 10 µM | inhibition | 63.7% |
| O=c1[nH]cc(F)c(=O)[nH]1 | PC-3 | MTT | 100 µM, 48 h | cell death | 10.7% |
| COCCC(=O)Nc1ccccc1/N=c1\cc(-c2ccc3c(c2)OCO3)oc2ccccc12 | A549 | CCK-8 | 1 µM | inhibition | 4.66% |
| C[C@H](Nc1ccc2c(c1)OCCn1cc(N3C(=O)OC[C@H]3C(F)F)nc1-2)C(N)=O | NCI-H1048 | ATP luminescence | 5 days | EC50 | 0.3 nM |
| CCCCCCCCCCCCCCCCCCOc1cccc(CC(=O)OCC[N+]2(C)CCOCC2)c1 | NCI-H522 | SRB | 10 µM | inhibition | 16.9% |
| O=C(NN=Cc1ccc(O)cc1)c1nc2ccccc2s1 | PC-3 | MTT | 100 µM, 48 h | cell death | 39.6% |
| CNCCC(=O)Nc1ccccc1/N=c1\cc(-c2ccc3nc(N)oc3c2)oc2ccccc12 | A549 | CCK-8 | 1 µM | inhibition | 7.88% |
| CCCCCCCCCCCCCCCCCCOc1cccc(CC(=O)OCC[N+]2(C)CCCC2)c1 | NCI-H522 | SRB | 10 µM | inhibition | 36.6% |
| NCCC(=O)Nc1cccc(/N=c2\cc(-c3ccc4c(c3)OCO4)oc3ccccc23)c1 | A549 | CCK-8 | 1 µM | inhibition | -1.71% |
| CCCCCCCCCCCCCCCCCCOc1ccc(CC(=O)OCC[N+]2(C)CCCCC2)cc1 | NCI-H522 | SRB | 10 µM | inhibition | 10.8% |
| CC(C)(C)c1cc(NC(=O)Nc2ccc(-c3cn4c(n3)sc3cc(OCCN5CCOCC5)ccc34)cc2)no1 | EOL1 |  | 72 h | GI50 | < 0.1 nM |
